Values after ≈ are worked out from the molar mass of the structure shown. Active and inactive are the calls of the source.
How the values were obtained:
Staphylococcus aureus [1] = test: Antibacterial activity against […] Staphylococcus aureus EMRSA-16 after 18 hrs by MTT assay; assay type: functional
Summary of the method: (§1)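 Strains grown on nutrient agar 24 h at 37 °C; inoculum 1 × 10⁶ cfu/mL in normal saline, set against 0.5 McFarland standard. Samples dissolved in DMSO, diluted in cation-adjusted Mueller-Hinton broth (Ca²⁺ 20 mg/L, Mg²⁺ 10 mg/L), starting 1024 mg/L, twofold serial broth microdilution; 37 °C, 18 h; MTT added, 20 min; MIC = lowest concentration without yellow-to-blue change.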

Staphylococcus aureus [2] = test: Antibacterial activity against […] Staphylococcus aureus ATCC 25923 after 18 hrs by MTT assay; assay type: functional; summary of the method: as §1
Staphylococcus aureus [3] = test: Antibacterial activity against MsrA macrolide-resistant Staphylococcus aureus RN4220 after 18 hrs by MTT assay; assay type: functional; summary of the method: as §1
Staphylococcus aureus [4] = test: Antibacterial activity against […] Staphylococcus aureus EMRSA-15 after 18 hrs by MTT assay; assay type: functional; summary of the method: as §1
Staphylococcus aureus [5] = test: Antibacterial activity against […] Staphylococcus aureus XU212 expressing TetK efflux pump after 18 hrs by MTT assay; assay type: functional; summary of the method: as §1
Staphylococcus aureus [6] = test: Antibacterial activity against […] Staphylococcus aureus SA1199B over expressing NorA MDR efflux pump after 18 hrs by MTT assay; assay type: functional; summary of the method: as §1
Staphylococcus aureus [7] = test: […] activity against […] Staphylococcus aureus SA1199B over expressing NorA MDR efflux pump assessed as growth inhibition after 24 hrs using cell cultures pre-treated with compound for 24 hrs; assay type: functional, organism-based
Summary of the method: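 MIC-plate wells from SA-1199B showing no growth sampled (10 μL) onto drug-free Mueller-Hinton agar, incubated 24 h; growth of colonies scored; bactericidal end point defined as ≥99.9% reduction versus starting inoculum. MBC plates themselves incubated 24 h at 37 °C before transfer.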

COc1cc2c(=O)c3ccccc3oc2cc1O
MIC (Staphylococcus aureus [1]; EMRSA-16, 18 h): 32 µg/mL (≈ 132 µM) | MIC (Staphylococcus aureus [2]; ATCC 25923, 18 h): 64 µg/mL (≈ 264 µM) | MIC (Staphylococcus aureus [3]; RN4220, 18 h): 64 µg/mL (≈ 264 µM) | MIC (Staphylococcus aureus [4]; EMRSA-15, 18 h): 64 µg/mL (≈ 264 µM) | MIC (Staphylococcus aureus [5]; XU212, 18 h): 64 µg/mL (≈ 264 µM) | MIC (Staphylococcus aureus [6]): 64 µg/mL (≈ 264 µM)

CCCCC(C(=O)OC)[C@]12C(=O)[C@](CC=C(C)C)(C[C@H](CC=C(C)C)C1(C)C)C(=O)C(C(=O)CCC)=C2O (some centres not stated)
MIC (Staphylococcus aureus [1]; EMRSA-16, 18 h): 0.5 µg/mL (≈ 0.946 µM) | MIC (Staphylococcus aureus [2]; ATCC 25923, 18 h): 1 µg/mL (≈ 1.89 µM) | MIC (Staphylococcus aureus [3]; RN4220, 18 h): 0.25 µg/mL (≈ 0.473 µM) | growth inhibition (GI) (Staphylococcus aureus [7]): Active | MIC (Staphylococcus aureus [4]; EMRSA-15, 18 h): 1 µg/mL (≈ 1.89 µM) | MIC (Staphylococcus aureus [5]; XU212, 18 h): 0.25 µg/mL (≈ 0.473 µM) | MIC (Staphylococcus aureus [6]): 2 µg/mL (≈ 3.78 µM)

COc1cc2c(=O)c3ccccc3oc2c(O)c1OC
MIC (Staphylococcus aureus [1]; EMRSA-16, 18 h): 64 µg/mL (≈ 235 µM) | MIC (Staphylococcus aureus [2]; ATCC 25923, 18 h): 128 µg/mL (≈ 470 µM) | MIC (Staphylococcus aureus [3]; RN4220, 18 h): > 512 µg/mL | MIC (Staphylococcus aureus [4]; EMRSA-15, 18 h): > 512 µg/mL | MIC (Staphylococcus aureus [5]; XU212, 18 h): 128 µg/mL (≈ 470 µM) | MIC (Staphylococcus aureus [6]): 64 µg/mL (≈ 235 µM)

COc1cc(OC)c2c(=O)c3cccc(O)c3oc2c1
MIC (Staphylococcus aureus [1]; EMRSA-16, 18 h): 64 µg/mL (≈ 235 µM) | MIC (Staphylococcus aureus [2]; ATCC 25923, 18 h): 128 µg/mL (≈ 470 µM) | MIC (Staphylococcus aureus [3]; RN4220, 18 h): > 512 µg/mL | MIC (Staphylococcus aureus [4]; EMRSA-15, 18 h): > 512 µg/mL | MIC (Staphylococcus aureus [5]; XU212, 18 h): > 512 µg/mL | MIC (Staphylococcus aureus [6]): 64 µg/mL (≈ 235 µM)

COc1c(O)ccc2oc3ccccc3c(=O)c12
MIC (Staphylococcus aureus [1]; EMRSA-16, 18 h): 32 µg/mL (≈ 132 µM) | MIC (Staphylococcus aureus [2]; ATCC 25923, 18 h): 64 µg/mL (≈ 264 µM) | MIC (Staphylococcus aureus [3]; RN4220, 18 h): 64 µg/mL (≈ 264 µM) | MIC (Staphylococcus aureus [4]; EMRSA-15, 18 h): 64 µg/mL (≈ 264 µM) | MIC (Staphylococcus aureus [5]; XU212, 18 h): 128 µg/mL (≈ 528 µM) | MIC (Staphylococcus aureus [6]): 64 µg/mL (≈ 264 µM)

CC[C@H](/C=C/[C@@H](C)[C@H]1CC[C@H]2[C@@H]3CC=C4C[C@@H](O)CC[C@]4(C)[C@H]3CC[C@]12C)C(C)C
MIC (Staphylococcus aureus [1]): inactive | MIC (Staphylococcus aureus [2]): inactive | MIC (Staphylococcus aureus [3]): inactive | MIC (Staphylococcus aureus [4]): inactive | MIC (Staphylococcus aureus [5]): inactive | MIC (Staphylococcus aureus [6]): inactive

COc1cc2c(=O)c3ccccc3oc2c(O)c1O
MIC (Staphylococcus aureus [1]; EMRSA-16, 18 h): 16 µg/mL (≈ 62 µM) | MIC (Staphylococcus aureus [2]; ATCC 25923, 18 h): 64 µg/mL (≈ 248 µM) | MIC (Staphylococcus aureus [3]; RN4220, 18 h): 32 µg/mL (≈ 124 µM) | MIC (Staphylococcus aureus [4]; EMRSA-15, 18 h): 64 µg/mL (≈ 248 µM) | MIC (Staphylococcus aureus [5]; XU212, 18 h): 16 µg/mL (≈ 62 µM) | MIC (Staphylococcus aureus [6]): 32 µg/mL (≈ 124 µM)

CCn1cc(C(=O)O)c(=O)c2cc(F)c(N3CCNCC3)cc21 [NORFLOXACIN]
MIC (Staphylococcus aureus [1]; EMRSA-16, 18 h): 128 µg/mL (≈ 401 µM) | MIC (Staphylococcus aureus [2]; ATCC 25923, 18 h): 0.5 µg/mL (≈ 1.57 µM) | MIC (Staphylococcus aureus [3]; RN4220, 18 h): 0.5 µg/mL (≈ 1.57 µM) | MIC (Staphylococcus aureus [4]; EMRSA-15, 18 h): 0.5 µg/mL (≈ 1.57 µM) | MIC (Staphylococcus aureus [5]; XU212, 18 h): 8 µg/mL (≈ 25.1 µM) | MIC (Staphylococcus aureus [6]): 32 µg/mL (≈ 100 µM)

CC[C@H](CC[C@@H](C)[C@H]1CC[C@H]2[C@@H]3CC=C4C[C@@H](O)CC[C@]4(C)[C@H]3CC[C@]12C)C(C)C
MIC (Staphylococcus aureus [1]): inactive | MIC (Staphylococcus aureus [2]): inactive | MIC (Staphylococcus aureus [3]): inactive | MIC (Staphylococcus aureus [4]): inactive | MIC (Staphylococcus aureus [5]): inactive | MIC (Staphylococcus aureus [6]): inactive

COc1cc([C@@H]2Oc3c(OC)cc4c(=O)c5ccccc5oc4c3O[C@H]2CO)ccc1O
MIC (Staphylococcus aureus [1]; EMRSA-16, 18 h): > 512 µg/mL | MIC (Staphylococcus aureus [2]; ATCC 25923, 18 h): > 512 µg/mL | MIC (Staphylococcus aureus [3]; RN4220, 18 h): > 512 µg/mL | MIC (Staphylococcus aureus [4]; EMRSA-15, 18 h): > 512 µg/mL | MIC (Staphylococcus aureus [5]; XU212, 18 h): > 512 µg/mL | MIC (Staphylococcus aureus [6]): > 512 µg/mL

CC(C)[C@H](C)CC[C@@H](C)[C@H]1CC[C@H]2[C@@H]3CC=C4C[C@@H](O)CC[C@]4(C)[C@H]3CC[C@]12C
MIC (Staphylococcus aureus [1]): inactive | MIC (Staphylococcus aureus [2]): inactive | MIC (Staphylococcus aureus [3]): inactive | MIC (Staphylococcus aureus [4]): inactive | MIC (Staphylococcus aureus [5]): inactive | MIC (Staphylococcus aureus [6]): inactive
